Source: ChEMBL document CHEMBL3393037, “Design, synthesis, and biological evaluation of aminothiazole derivatives against the fungal pathogens Histoplasma capsulatum and Cryptococcus neoformans” (Bioorg Med Chem, 2015)
≈ marks a conversion by molar mass, not a printed value.

How the values were obtained:
[1] = Antifungal activity against Histoplasma capsulatum G217B ATCC 26032 assessed as inhibition of visible growth after 5 days; assay type: functional
Procedure, shortened: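 Wild-type G217B yeasts kept in HMM at 37 °C under 5% CO2. Wells held 2×10^5 yeasts (hemocytometer count) with a two-fold dilution series from 40 to 0.078 µM, at 1% DMSO in the top dilution. Plates were agitated twice daily and growth followed by A595 over 5 days. MIC is the lowest concentration with no visible growth on visual inspection of the plates.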

[2] = Selectivity index, ratio of MIC50 for human HepG2 cells to MIC50 for Histoplasma capsulatum strain G217B ATCC 26032
Cryptococcus neoformans = test: Antifungal activity against Cryptococcus neoformans MATalpha serotype A strain H99 assessed as inhibition of visible growth after 5 days; assay type: functional; settings: MATalpha serotype A strain H99, 120 h
[3] = Cytotoxicity against human HepG2 cells after 72 hrs by crystal violet staining method; assay type: cell-based; settings: for CC50 at 72 h: read-out: MIC50
Procedure, shortened: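 HepG2 cells in MEM with 10% FBS and 2 mM L-glutamine were seeded at 1×10^4 per well and left to adhere overnight. Compound was added at 0.3 to 80 µM for 72 h. Cells were fixed in 3% paraformaldehyde, stained with 0.1% crystal violet, and the dye taken up in 10% acetic acid and read at A590. Values were normalised to DMSO-matched controls, in triplicate.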

O=C(Nc1ncc(-c2ccccc2)s1)C1CCCCC1
MIC [1]: > 20 µM | MIC50 [1]: > 10 µM

O=C(Nc1ncc(Cc2ccccc2)s1)c1cnc(-c2cccs2)s1
MIC [1]: > 20 µM | MIC50 [1]: > 10 µM

O=C(Nc1ncc(Cc2ccc3ccccc3c2)s1)c1ccccc1
MIC [1]: > 20 µM | MIC50 [1]: > 10 µM

CC(C)C(=O)Nc1ncc(Cc2ccccc2)s1
MIC [1]: 20 µM (≈ 5.21 µg/mL) | MIC50 [1]: 6.7 µM (≈ 1.74 µg/mL)

O=C(CCC1CCCCC1)Nc1ncc(Cc2cccc3ccccc23)s1
MIC [1]: 1.3 µM (≈ 0.492 µg/mL) | MIC50 [1]: 0.4 µM (≈ 0.151 µg/mL) | Ratio [2]: >100 | MIC (Cryptococcus neoformans): > 20 µM | MIC50 (Cryptococcus neoformans): > 10 µM | CC50 at 72 h [3]: > 40 µM

O=C(Nc1ncc(Cc2ccccc2)s1)N1CCCCC1
MIC [1]: > 20 µM | MIC50 [1]: > 10 µM

Cc1nc(NC(=O)CCC2CCCCC2)sc1Cc1ccccc1
MIC [1]: > 20 µM | MIC50 [1]: > 10 µM

O=C(CCC1CCCCC1)Nc1ncc(Cc2ccccc2)s1
MIC [1]: 1.3 µM (≈ 0.427 µg/mL) | MIC50 [1]: 0.7 µM (≈ 0.23 µg/mL) | Ratio [2]: >44 | MIC (Cryptococcus neoformans): > 20 µM | MIC50 (Cryptococcus neoformans): > 10 µM | CC50 at 72 h [3]: > 40 µM

O=C(Nc1ncc(Cc2ccccc2)s1)C1COc2ccccc2C1 (configuration not stated)
MIC [1]: > 20 µM | MIC50 [1]: > 10 µM

O=C(CCC1CCCCC1)Nc1ncc(-c2ccccc2)s1
MIC [1]: > 20 µM | MIC50 [1]: > 10 µM

O=C(Nc1ncc(Cc2cccc3ccccc23)s1)C12CC3CC(CC(C3)C1)C2
MIC [1]: > 20 µM | MIC50 [1]: > 10 µM

O=C(CC1CCCCC1)Nc1ncc(CC2CCCCC2)s1
MIC [1]: > 20 µM | MIC50 [1]: > 10 µM

CC(C)C(=O)Nc1nc(C23CC4CC(CC(C4)C2)C3)cs1
MIC [1]: > 20 µM | MIC50 [1]: > 10 µM

O=C(CCC1CCCCC1)Nc1ncc(Cc2cccc(F)c2)s1
MIC [1]: 2.5 µM (≈ 0.866 µg/mL) | MIC50 [1]: 0.8 µM (≈ 0.277 µg/mL) | Ratio [2]: 57 | MIC (Cryptococcus neoformans): > 20 µM | MIC50 (Cryptococcus neoformans): > 10 µM | CC50 at 72 h [3]: 40 µM

O=C(CC1CCCCC1)Nc1ncc(Cc2ccc3ccccc3c2)s1
MIC [1]: 20 µM (≈ 7.29 µg/mL) | MIC50 [1]: 5.7 µM (≈ 2.08 µg/mL)

O=C(Nc1ncc(CC2CCCCC2)s1)C1CCCCC1
MIC [1]: 2.5 µM (≈ 0.766 µg/mL) | MIC50 [1]: 0.7 µM (≈ 0.215 µg/mL) | MIC (Cryptococcus neoformans): > 20 µM | MIC50 (Cryptococcus neoformans): > 10 µM

O=C(Nc1ncc(Cc2ccccc2)s1)C1CCSCC1
MIC [1]: 10 µM (≈ 3.18 µg/mL) | MIC50 [1]: 4.8 µM (≈ 1.53 µg/mL)

CC(C)C(=O)Nc1ncc(CC2CCCCC2)s1
MIC [1]: > 20 µM | MIC50 [1]: > 10 µM

O=C(Nc1ncc(Cc2cccc3ccccc23)s1)C1CCCC1
MIC [1]: 1.3 µM (≈ 0.437 µg/mL) | MIC50 [1]: 0.8 µM (≈ 0.269 µg/mL) | Ratio [2]: >57 | MIC (Cryptococcus neoformans): 1.3 µM (≈ 0.437 µg/mL) | MIC50 (Cryptococcus neoformans): 0.8 µM (≈ 0.269 µg/mL) | CC50 at 72 h [3]: > 40 µM

O=C(Nc1ncc(Cc2ccc(F)cc2)s1)C1CCCC1
MIC [1]: 20 µM (≈ 6.09 µg/mL) | MIC50 [1]: 5.2 µM (≈ 1.58 µg/mL)

O=C(CC1CCCCC1)Nc1ncc(-c2ccccc2)s1
MIC [1]: > 20 µM | MIC50 [1]: > 10 µM

CC(C)C(=O)Nc1ncc(Cc2cccc3ccccc23)s1
MIC [1]: 2.5 µM (≈ 0.776 µg/mL) | MIC50 [1]: 1.5 µM (≈ 0.466 µg/mL) | MIC (Cryptococcus neoformans): > 20 µM | MIC50 (Cryptococcus neoformans): > 10 µM

O=C(Nc1ncc(Cc2ccccc2)s1)C(F)(F)F
MIC [1]: > 20 µM | MIC50 [1]: > 10 µM

O=C(Nc1ncc(Cc2ccc3ccccc3c2)s1)C1CCCCC1
MIC [1]: > 20 µM | MIC50 [1]: > 10 µM

CN(C(=O)CCC1CCCCC1)c1ncc(Cc2ccccc2)s1
MIC [1]: > 20 µM | MIC50 [1]: > 10 µM

O=C(CCC1CCCCC1)Nc1ncc(CC2CCCCC2)s1
MIC [1]: 5 µM (≈ 1.67 µg/mL) | MIC50 [1]: 0.8 µM (≈ 0.268 µg/mL) | MIC (Cryptococcus neoformans): > 20 µM | MIC50 (Cryptococcus neoformans): 9.6 µM (≈ 3.21 µg/mL)

O=C(Nc1ncc(-c2ccccc2)s1)C1CCCC1
MIC [1]: > 20 µM | MIC50 [1]: > 10 µM

O=C(Nc1ncc(Cc2ccccc2)s1)C12CC3CC(CC(C3)C1)C2
MIC [1]: 10 µM (≈ 3.53 µg/mL) | MIC50 [1]: 5 µM (≈ 1.76 µg/mL)

Nc1ncc(Cc2ccccc2)s1
MIC [1]: > 20 µM | MIC50 [1]: > 10 µM

O=C(CCC1CCCCC1)Nc1ncc(Cc2ccc(F)cc2)s1
MIC [1]: > 20 µM | MIC50 [1]: > 10 µM

CC(C)C(=O)Nc1ncc(Cc2ccc3ccccc3c2)s1
MIC [1]: 20 µM (≈ 6.21 µg/mL) | MIC50 [1]: 4.5 µM (≈ 1.4 µg/mL)

NC(=O)c1cc(-c2ccccc2)sc1NC(=O)c1ccc2c(c1)OCCO2
MIC50 [1]: 2.5 µM (≈ 0.951 µg/mL) | MCC at 72 h ([3]; read-out: MIC): 10 µM

O=C(Nc1ncc(Cc2ccccc2)s1)C1CCCC1
MIC [1]: 5 µM (≈ 1.43 µg/mL) | MIC50 [1]: 1.6 µM (≈ 0.458 µg/mL) | Ratio [2]: >24 | MIC (Cryptococcus neoformans): 10 µM (≈ 2.86 µg/mL) | MIC50 (Cryptococcus neoformans): 3.6 µM (≈ 1.03 µg/mL) | CC50 at 72 h [3]: > 40 µM
